Experimental data reported in ChEMBL document CHEMBL3822443, “Looking for new antiplasmodial quinazolines: DMAP-catalyzed synthesis of 4-benzyloxy- and 4-aryloxy-2-trichloromethylquinazolines and their in vitro evaluation toward Plasmodium falciparum” (Eur J Med Chem, 2016).

Assays:
[1] = Solubility of compound in RPMI1640 culture medium containing 25mM HEPES, 25 mM NaHCO3 and 10% A+ human serum; assay type: physicochemical
[2] = Selectivity index, ratio of CC50 for human HepG2 cells to IC50 for chloroquine/purimethamine/proguanil-resistant Plasmodium falciparum K1; assay type: functional
Procedure, shortened: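 SI = CC50/IC50 (K1). […] MTT at 0.5 mg/mL was added for 2 h, and absorbance read at 570 nm against 630 nm reference. Viability was taken as % of control, and CC50 is the mean of three independent experiments.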

[3] = Cytotoxicity against human HepG2 cells measured after 72 hrs by MTT assay; assay type: cell-based
Procedure, shortened: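 Cells seeded at 5.10³ per well in complete medium at 37 °C, humidified 6% CO₂, and left 24 h. Compound was added in DMSO (final under 0.5% v/v) over a range of concentrations for 72 h at 37 °C, in triplicate. Wells were checked under the microscope for precipitate. MTT (0.5 mg/mL in FCS-free medium) was added for 2 h, then A570 read with a 630 nm reference. Viability was taken as % of control, CC50 from dose–response, mean of three independent experiments.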

Plasmodium falciparum = experiment: Antiplasmodial activity against chloroquine/purimethamine/proguanil-resistant Plasmodium falciparum K1 infected in human A+ erythrocytes assessed as reduction in parasitaemia measured after 72 hrs by SYBR Green I fluorescence-based assay; assay type: functional, organism-based; settings: K1, 72 h

SMILES	solubility [1]	Ratio CC50/IC50 [2]	CC50 at 72 h [3] [µM]	IC50 (Plasmodium falciparum) [µM]
COc1cccc(Oc2nc(C(Cl)(Cl)Cl)nc3ccccc23)c1	soluble	0.3	0.5	–
Clc1ccc(Oc2nc(C(Cl)(Cl)Cl)nc3ccccc23)c(Cl)c1	soluble	18.4	22.1	1.2
CC(=O)c1ccccc1Oc1nc(C(Cl)(Cl)Cl)nc2ccccc12	soluble	26.7	40	1.5
Cc1cc(Oc2nc(C(Cl)(Cl)Cl)nc3ccccc23)ccc1Cl	soluble	5.9	5.3	0.9
COc1ccc(COc2nc(C(Cl)(Cl)Cl)nc3ccccc23)cc1OC	soluble	30.6	118	3.9
ClC(Cl)(Cl)c1nc(Oc2c(Br)cc(Br)c3cccnc23)c2ccccc2n1	soluble	<0.5	4.9	> 10
Cc1ccc(COc2nc(C(Cl)(Cl)Cl)nc3ccccc23)cc1	soluble	12.7	50.9	4
ClC(Cl)(Cl)c1nc(Oc2cccc(Br)c2)c2ccccc2n1	soluble	16	36.7	2.3
ClC(Cl)(Cl)c1nc(OCc2cccc(OCc3ccccc3)c2)c2ccccc2n1	soluble	16.4	62.5	3.8
ClC(Cl)(Cl)c1nc(Oc2ccccc2Br)c2ccccc2n1	soluble	13.8	26.2	1.9
Clc1ccc(COc2nc(C(Cl)(Cl)Cl)nc3ccccc23)cc1	soluble	13.4	33.4	2.5
Cc1occc(=O)c1Oc1nc(C(Cl)(Cl)Cl)nc2ccccc12	soluble	<6.3	62.7	> 10
CC(=O)c1ccccc1Oc1nc(C)nc2ccccc12	soluble	–	–	> 15
N#Cc1ccc(Oc2nc(C(Cl)(Cl)Cl)nc3ccccc23)cc1	Insoluble	>5	> 8	1.6
FC(F)(F)c1ccc(COc2nc(C(Cl)(Cl)Cl)nc3ccccc23)cc1	soluble	9.9	27.8	2.8
O=[N+]([O-])c1ccc(COc2nc(C(Cl)(Cl)Cl)nc3ccccc23)cc1	soluble	19.4	34.9	1.8
COc1ccc(COc2nc(C(Cl)(Cl)Cl)nc3ccccc23)cc1	soluble	<9	90.3	> 10
O=c1cc(Oc2nc(C(Cl)(Cl)Cl)nc3ccccc23)c2ccccc2o1	soluble	<5.9	59	> 10
ClC(Cl)(Cl)c1nc(Oc2ccc3ccccc3n2)c2ccccc2n1	soluble	<3	30.3	> 10

SMILES	solubility [1]	Ratio CC50/IC50 [2]	CC50 at 72 h [3] [µM]	IC50 (Plasmodium falciparum) [µM]
CC(C)c1ccc(COc2nc(C(Cl)(Cl)Cl)nc3ccccc23)cc1	soluble	<3.3	33.3	> 10
O=Cc1ccccc1Oc1nc(C(Cl)(Cl)Cl)nc2ccccc12	soluble	7.5	75	10
CC(=O)c1cccc(Oc2nc(C(Cl)(Cl)Cl)nc3ccccc23)c1	soluble	0.6	1	1.7
O=[N+]([O-])c1cccc(COc2nc(C(Cl)(Cl)Cl)nc3ccccc23)c1	soluble	13.6	29.9	2.2
C#CC(Oc1nc(C(Cl)(Cl)Cl)nc2ccccc12)c1ccccc1 (configuration not stated)	soluble	10.2	24.6	2.4
Fc1c(F)c(F)c(Oc2nc(C(Cl)(Cl)Cl)nc3ccccc23)c(F)c1F	soluble	9.9	43.7	4.4
ClC(Cl)(Cl)c1nc(OCc2ccccc2)c2ccccc2n1	soluble	21.9	43.8	2
O=[N+]([O-])c1ccccc1COc1nc(C(Cl)(Cl)Cl)nc2ccccc12	Insoluble	>4.3	> 10	2.3
CC(=O)c1ccc(Oc2nc(C(Cl)(Cl)Cl)nc3ccccc23)cc1	soluble	21.5	49.5	2.3
O=[N+]([O-])c1ccc(/C=C/COc2nc(C(Cl)(Cl)Cl)nc3ccccc23)cc1	soluble	12	31.2	2.6
O=[N+]([O-])c1cc2c(cc1COc1nc(C(Cl)(Cl)Cl)nc3ccccc13)OCO2	soluble	9.3	28.7	3.1
ClC(Cl)(Cl)c1nc(Oc2ccc(Br)cc2)c2ccccc2n1	soluble	25	45	1.8
CC(Oc1nc(C(Cl)(Cl)Cl)nc2ccccc12)c1ccc(Cl)cc1 (configuration not stated)	soluble	7.2	25.1	3.5
N#CC(Oc1nc(C(Cl)(Cl)Cl)nc2ccccc12)c1ccccc1 (configuration not stated)	soluble	17.1	25.7	1.5
CC(Oc1nc(C(Cl)(Cl)Cl)nc2ccccc12)c1ccccc1 (configuration not stated)	soluble	12.1	39.9	3.3
CC(Oc1nc(C(Cl)(Cl)Cl)nc2ccccc12)c1ccc(Cl)cc1Cl (configuration not stated)	soluble	7.2	30.2	4.2
COc1cc(C=O)cc([N+](=O)[O-])c1Oc1nc(C(Cl)(Cl)Cl)nc2ccccc12	soluble	<5.7	57	> 10
C[C@H]1c2cccc(O)c2C(=O)C2=C(O)[C@]3(O)C(=O)C(C(N)=O)=C(O)[C@@H](N(C)C)[C@@H]3[C@@H](O)[C@@H]21.O [DOXYCYCLINE]	–	3.3	–	–
